Source: PubChem BioAssay AID2692 (The Scripps Research Institute Molecular Screening Center, 2010)
Calls of active or inactive are those of the source. No rule for the calls is given here.

The compounds below were run on transient receptor potential cation channel subfamily N member 1 (TRPN1/NompC), zebrafish (assay: zebrafish TRPN1 channel activation, late-stage follow-up, selectivity assay for TRPML3 selective agonist project, whole-cell patch clamp, HEK293 (AID 2692)). Details: at 10 µM.
Procedure, shortened: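 Test system – HEK293 cells expressing the TRPN1 ion channel · Medium – NaCl bath with 100 µM 2-APB, CsCl/BAPTA pipette · Schedule – 10 ms steps, holding potential +10 mV · Measured by – whole-cell patch clamp, 20 mV steps −200 to +100 mV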

current density at -80 mV	SMILES
-0.003 nA/pF (inactive)	CC1CCN(S(=O)(=O)c2ccc(C(C)C)cc2)CC1
-0.004 nA/pF (inactive)	Cc1ccc(S(=O)(=O)n2nccc2-c2c(-c3ccc(Cl)cc3)noc2C)cc1
-0.003 nA/pF (inactive)	CCOc1ccc(S(=O)(=O)N2CCCCCC2)c2ccccc12
